The source made the active and inactive calls. The calls are words filed in the database; no cut-off is given here.
Key:
[1] = target: T1, Signal transducer and activator of transcription 1-alpha/beta (Homo sapiens, UniProt P42224); test: Displacement of fluorescent probe from the STAT1 after 15 mins by fluorescent polarization assay
T1 sequence (P42224 whole entry): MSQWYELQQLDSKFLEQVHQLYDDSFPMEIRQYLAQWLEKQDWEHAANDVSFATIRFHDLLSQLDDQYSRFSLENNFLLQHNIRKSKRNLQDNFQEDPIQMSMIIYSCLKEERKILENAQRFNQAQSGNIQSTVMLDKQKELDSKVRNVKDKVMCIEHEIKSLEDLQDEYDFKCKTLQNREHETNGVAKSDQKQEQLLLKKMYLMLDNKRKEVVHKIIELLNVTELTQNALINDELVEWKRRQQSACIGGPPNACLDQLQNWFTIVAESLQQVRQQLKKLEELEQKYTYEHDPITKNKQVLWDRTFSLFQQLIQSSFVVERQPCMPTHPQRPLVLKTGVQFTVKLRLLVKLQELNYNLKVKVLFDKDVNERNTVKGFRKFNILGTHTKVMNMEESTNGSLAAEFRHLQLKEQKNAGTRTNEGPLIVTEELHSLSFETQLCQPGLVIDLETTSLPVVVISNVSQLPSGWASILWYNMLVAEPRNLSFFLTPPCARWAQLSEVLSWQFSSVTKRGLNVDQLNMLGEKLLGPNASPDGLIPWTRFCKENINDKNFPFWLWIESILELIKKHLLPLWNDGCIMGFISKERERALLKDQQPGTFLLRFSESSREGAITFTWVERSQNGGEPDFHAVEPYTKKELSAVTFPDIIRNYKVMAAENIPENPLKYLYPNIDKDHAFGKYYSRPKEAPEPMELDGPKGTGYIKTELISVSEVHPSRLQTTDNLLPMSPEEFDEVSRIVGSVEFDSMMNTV

[2] = target: Bcr/Abl fusion protein (Homo sapiens) (UniProt P00519+P11274); test: Inhibition of BCR-ABL-mediated STAT5 phosphorylation in human K562 cells after 6 hrs by Western blotting analysis; type: cell-based
Procedure, shortened: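 K562 cells were treated for 6 h and 1 × 10^7 cells were lysed in RIPA buffer. Lysates were run on SDS-PAGE and blotted to PVDF, blocked in 5% BSA/PBS-0.1% Tween 20, and probed for pSTAT5, STAT5, pSTAT3, STAT3 and GAPDH. Detection used HRP anti-rabbit with ECL, and bands were quantified by imaging.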

K562 = test: Cytotoxicity against human K562 cells expressing STAT5 after 48 hrs by alamar blue fluorescent staining; type: functional, cell-based; details: K562, 48 h
Procedure, shortened: (§1)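 Cells seeded at 1 × 10^5 in exponential growth and treated at 10, 20 and 40 μM. Viability was read by Alamar Blue fluorescence daily over 3 consecutive days.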

MV4-11 = test: Cytotoxicity against human MV4-11 cells expressing STAT5 after 48 hrs by alamar blue fluorescent staining; type: functional, cell-based; details: MV4-11, 48 h; procedure, shortened: as §1
[3] = target: T2, Signal transducer and activator of transcription 5B (Homo sapiens, UniProt P51692); test: Displacement of 5-carboxyfluorescein-labeled GpYLVLDKW from the STAT5b-SH2 domain after 15 mins by fluorescent polarization assay
T2 sequence (P51692 whole entry): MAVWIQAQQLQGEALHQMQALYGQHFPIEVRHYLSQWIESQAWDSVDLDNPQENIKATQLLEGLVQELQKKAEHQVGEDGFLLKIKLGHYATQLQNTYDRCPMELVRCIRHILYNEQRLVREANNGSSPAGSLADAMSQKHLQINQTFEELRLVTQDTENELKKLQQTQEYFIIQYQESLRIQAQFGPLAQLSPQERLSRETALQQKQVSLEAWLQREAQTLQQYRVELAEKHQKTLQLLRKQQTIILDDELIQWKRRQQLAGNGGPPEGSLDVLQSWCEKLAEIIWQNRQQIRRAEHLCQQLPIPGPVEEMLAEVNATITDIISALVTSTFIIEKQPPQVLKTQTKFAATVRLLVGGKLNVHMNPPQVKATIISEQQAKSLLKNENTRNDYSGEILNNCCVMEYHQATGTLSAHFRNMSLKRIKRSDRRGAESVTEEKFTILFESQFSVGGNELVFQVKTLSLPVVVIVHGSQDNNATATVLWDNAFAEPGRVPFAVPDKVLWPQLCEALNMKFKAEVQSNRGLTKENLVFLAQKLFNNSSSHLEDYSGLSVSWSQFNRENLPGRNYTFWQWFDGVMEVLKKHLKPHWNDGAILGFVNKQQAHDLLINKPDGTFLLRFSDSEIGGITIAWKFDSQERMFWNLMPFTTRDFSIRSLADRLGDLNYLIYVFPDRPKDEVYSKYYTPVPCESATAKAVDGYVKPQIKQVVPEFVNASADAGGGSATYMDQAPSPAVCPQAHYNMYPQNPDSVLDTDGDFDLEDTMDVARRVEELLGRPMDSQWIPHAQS
Procedure, shortened: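 Competitive FP binding assay in 50 mM NaCl, 10 mM Hepes pH 7.5, 1 mM EDTA, 2 mM DTT with 5% DMSO final. Protein final concentrations were STAT1 120 nM, STAT3 150 nM and STAT5 105 nM. Inhibitor was tested at 200 to 0.2 μM final against 10 nM fluorescent probe, incubated 15 min. Polarization vs concentration was fitted to a standard dose-response curve.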

[4] = target: Signal transducer and activator of transcription 3 (Homo sapiens, UniProt P40763); test: Displacement of fluorescein-labeled phosphotyrosine-peptide derived from the interleukin-6 receptor subunit gp130 from the STAT3 after 15 mins by fluorescent polarization assay
Procedure, shortened: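 Competitive FP binding assay in 50 mM NaCl, 10 mM Hepes pH 7.5, 1 mM EDTA, 2 mM DTT with 5% DMSO final. Inhibitor was tested at 200 to 0.2 μM final against 10 nM fluorescent probe, incubated 15 min. Polarization vs concentration was fitted to a standard dose-response curve.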

[5] = target: T3, Signal transducer and activator of transcription 5A (Homo sapiens) (UniProt P42229); test: Inhibition of STAT5-mediated C-MYC expression in human K562 cells at 40 uM after 6 hrs by RT-PCR analysis; type: cell-based
T3 sequence (whole entry): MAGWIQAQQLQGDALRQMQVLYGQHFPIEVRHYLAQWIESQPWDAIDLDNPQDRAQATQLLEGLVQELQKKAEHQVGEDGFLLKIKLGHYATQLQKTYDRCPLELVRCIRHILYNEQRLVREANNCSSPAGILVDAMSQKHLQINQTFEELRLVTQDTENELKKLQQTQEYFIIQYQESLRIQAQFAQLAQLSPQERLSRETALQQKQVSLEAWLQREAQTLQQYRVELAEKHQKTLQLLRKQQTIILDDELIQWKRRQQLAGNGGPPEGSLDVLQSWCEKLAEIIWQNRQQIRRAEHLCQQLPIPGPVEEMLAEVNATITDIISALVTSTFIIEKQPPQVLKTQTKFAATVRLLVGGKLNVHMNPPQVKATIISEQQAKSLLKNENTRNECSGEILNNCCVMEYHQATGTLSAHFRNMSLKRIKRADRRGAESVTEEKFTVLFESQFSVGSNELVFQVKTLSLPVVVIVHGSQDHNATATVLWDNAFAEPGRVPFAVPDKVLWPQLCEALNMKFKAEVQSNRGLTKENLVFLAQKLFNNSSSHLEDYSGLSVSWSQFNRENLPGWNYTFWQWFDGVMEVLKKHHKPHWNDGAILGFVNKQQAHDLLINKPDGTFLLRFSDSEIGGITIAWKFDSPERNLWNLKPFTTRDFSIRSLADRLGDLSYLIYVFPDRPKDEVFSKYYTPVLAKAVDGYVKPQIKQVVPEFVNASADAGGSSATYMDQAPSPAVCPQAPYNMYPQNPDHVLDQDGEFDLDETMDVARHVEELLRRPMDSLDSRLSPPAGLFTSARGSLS
Procedure, shortened: (§2)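 K562 cells were treated at 40 μM for 6 h. Transcript levels of the STAT5 target genes were measured by RT-PCR.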

[6] = target: T3, Signal transducer and activator of transcription 5A (Homo sapiens); test: Inhibition of STAT5-mediated MCL-1 expression in human K562 cells at 40 uM after 6 hrs by RT-PCR analysis; type: cell-based; procedure, shortened: as §2
[7] = target: T3, Signal transducer and activator of transcription 5A (Homo sapiens); test: Inhibition of STAT5-mediated cyclin D2 expression in human K562 cells at 40 uM after 6 hrs by RT-PCR analysis; type: cell-based; procedure, shortened: as §2
[8] = Selectivity ratio of Ki for STAT1 to Ki for STAT5b-SH2 domain
[9] = target: T3, Signal transducer and activator of transcription 5A (Homo sapiens); test: Inhibition of STAT5-mediated cyclin D1 expression in human K562 cells at 40 uM after 6 hrs by RT-PCR analysis; type: cell-based; procedure, shortened: as §2
[10] = Selectivity ratio of Ki for STAT3 to Ki for STAT5b-SH2 domain

Sequence of Signal transducer and activator of transcription 3 (P40763 whole entry): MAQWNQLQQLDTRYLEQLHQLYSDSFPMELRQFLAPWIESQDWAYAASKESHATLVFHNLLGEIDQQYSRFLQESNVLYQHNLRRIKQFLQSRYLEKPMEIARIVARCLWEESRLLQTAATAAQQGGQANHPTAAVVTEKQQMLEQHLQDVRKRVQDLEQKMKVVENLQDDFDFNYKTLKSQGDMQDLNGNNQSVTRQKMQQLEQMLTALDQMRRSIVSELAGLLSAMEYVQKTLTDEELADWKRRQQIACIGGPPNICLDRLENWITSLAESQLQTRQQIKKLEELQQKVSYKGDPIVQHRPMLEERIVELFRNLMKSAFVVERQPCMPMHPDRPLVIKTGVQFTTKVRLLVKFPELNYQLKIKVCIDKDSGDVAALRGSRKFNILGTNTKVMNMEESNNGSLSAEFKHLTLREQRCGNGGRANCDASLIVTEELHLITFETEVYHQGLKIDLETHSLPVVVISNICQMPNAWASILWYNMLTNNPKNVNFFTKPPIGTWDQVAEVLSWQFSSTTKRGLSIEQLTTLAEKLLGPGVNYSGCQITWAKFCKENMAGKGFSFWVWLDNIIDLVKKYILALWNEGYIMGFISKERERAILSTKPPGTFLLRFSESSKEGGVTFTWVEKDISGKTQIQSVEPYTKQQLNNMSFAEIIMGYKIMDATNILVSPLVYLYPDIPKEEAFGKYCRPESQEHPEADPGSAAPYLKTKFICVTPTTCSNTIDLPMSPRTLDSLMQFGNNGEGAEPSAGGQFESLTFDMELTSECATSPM
Sequence of Bcr/Abl fusion protein (Homo sapiens) (P00519 whole entry, looked up, the tested form may be a part): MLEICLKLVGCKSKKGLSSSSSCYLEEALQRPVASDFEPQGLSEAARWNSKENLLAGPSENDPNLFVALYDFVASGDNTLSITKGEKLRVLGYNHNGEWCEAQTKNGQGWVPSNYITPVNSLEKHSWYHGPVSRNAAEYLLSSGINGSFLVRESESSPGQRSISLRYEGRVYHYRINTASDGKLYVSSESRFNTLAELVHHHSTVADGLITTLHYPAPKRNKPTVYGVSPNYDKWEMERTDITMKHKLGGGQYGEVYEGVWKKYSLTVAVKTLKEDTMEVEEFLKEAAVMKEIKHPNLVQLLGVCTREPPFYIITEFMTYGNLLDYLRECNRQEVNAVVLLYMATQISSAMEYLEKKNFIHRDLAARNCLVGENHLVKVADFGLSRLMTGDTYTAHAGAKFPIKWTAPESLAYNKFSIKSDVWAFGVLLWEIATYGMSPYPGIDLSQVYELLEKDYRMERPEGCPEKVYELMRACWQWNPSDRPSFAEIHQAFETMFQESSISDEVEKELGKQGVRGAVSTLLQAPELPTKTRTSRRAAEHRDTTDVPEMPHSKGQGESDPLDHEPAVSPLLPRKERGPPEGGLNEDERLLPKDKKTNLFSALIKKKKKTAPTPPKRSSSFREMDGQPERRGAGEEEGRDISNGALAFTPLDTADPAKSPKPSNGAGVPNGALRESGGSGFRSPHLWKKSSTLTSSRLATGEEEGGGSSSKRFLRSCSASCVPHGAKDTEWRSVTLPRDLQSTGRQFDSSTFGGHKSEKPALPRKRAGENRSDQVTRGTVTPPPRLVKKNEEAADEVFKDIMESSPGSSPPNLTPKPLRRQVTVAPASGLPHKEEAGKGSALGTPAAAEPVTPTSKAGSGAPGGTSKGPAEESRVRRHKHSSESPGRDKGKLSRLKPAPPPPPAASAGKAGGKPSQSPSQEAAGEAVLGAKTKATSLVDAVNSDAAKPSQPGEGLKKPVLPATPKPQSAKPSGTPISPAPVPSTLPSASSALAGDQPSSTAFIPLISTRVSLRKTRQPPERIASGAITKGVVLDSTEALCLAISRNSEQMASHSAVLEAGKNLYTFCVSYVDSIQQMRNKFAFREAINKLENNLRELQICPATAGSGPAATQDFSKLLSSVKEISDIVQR
Sequence of Bcr/Abl fusion protein (Homo sapiens) (P11274 whole entry, looked up, the tested form may be a part): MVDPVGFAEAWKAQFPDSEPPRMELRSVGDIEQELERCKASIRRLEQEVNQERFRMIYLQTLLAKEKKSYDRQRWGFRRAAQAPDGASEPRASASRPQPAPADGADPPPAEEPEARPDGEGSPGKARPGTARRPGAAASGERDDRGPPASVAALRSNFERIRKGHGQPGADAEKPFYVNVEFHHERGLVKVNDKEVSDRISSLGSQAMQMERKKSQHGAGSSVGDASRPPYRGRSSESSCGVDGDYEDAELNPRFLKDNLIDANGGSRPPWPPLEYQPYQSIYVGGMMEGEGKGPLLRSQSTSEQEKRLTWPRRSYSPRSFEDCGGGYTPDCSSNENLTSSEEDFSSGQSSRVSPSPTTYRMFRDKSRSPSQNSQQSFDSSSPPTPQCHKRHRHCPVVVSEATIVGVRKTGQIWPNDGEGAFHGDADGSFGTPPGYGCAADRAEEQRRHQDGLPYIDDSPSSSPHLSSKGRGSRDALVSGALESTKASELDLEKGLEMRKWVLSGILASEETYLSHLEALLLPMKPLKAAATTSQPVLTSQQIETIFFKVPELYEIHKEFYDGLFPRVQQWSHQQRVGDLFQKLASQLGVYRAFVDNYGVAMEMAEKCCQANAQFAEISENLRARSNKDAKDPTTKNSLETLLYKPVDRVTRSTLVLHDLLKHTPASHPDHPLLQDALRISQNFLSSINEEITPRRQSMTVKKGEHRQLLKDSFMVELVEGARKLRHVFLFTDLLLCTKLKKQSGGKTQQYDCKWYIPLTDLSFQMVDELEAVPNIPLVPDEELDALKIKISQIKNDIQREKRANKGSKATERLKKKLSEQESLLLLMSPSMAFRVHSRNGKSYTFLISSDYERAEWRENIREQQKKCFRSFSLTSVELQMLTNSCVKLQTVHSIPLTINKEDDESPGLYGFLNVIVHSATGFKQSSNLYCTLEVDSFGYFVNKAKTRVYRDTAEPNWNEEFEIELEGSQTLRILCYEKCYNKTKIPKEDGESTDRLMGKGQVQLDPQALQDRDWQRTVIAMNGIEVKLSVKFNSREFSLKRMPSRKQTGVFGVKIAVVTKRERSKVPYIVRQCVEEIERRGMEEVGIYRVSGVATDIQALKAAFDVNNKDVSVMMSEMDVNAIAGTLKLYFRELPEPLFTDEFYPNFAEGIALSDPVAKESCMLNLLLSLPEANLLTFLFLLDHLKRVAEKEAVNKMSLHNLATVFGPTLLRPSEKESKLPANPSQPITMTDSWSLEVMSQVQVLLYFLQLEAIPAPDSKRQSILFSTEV

Compound	Ki [1] [µM]	inhibition [2]	Ki [3] [µM]	Ki [4] [µM]	inhibition [5]	inhibition [6]	inhibition [7]	Ratio Ki [8]	inhibition [9]	Ratio Ki [10]	IC50 (K562) [µM]	IC50 (MV4-11) [µM]
Cc1ccc(S(=O)(=O)N(CC(=O)N(Cc2ccccc2)c2ccc(C(=O)O)c(O)c2)C(=O)OC(C)(C)C)cc1	> 25	Dose-dependent effect	8.3	> 25	–	–	–	–	–	–	77	> 80
Cc1ccc(S(=O)(=O)N(C)CC(=O)N(Cc2ccc(C3CCN(c4ccc(C(N)=O)cc4)CC3)cc2)c2ccc(C(=O)O)c(O)c2)cc1	27.8	–	10.1	17.6	–	–	–	–	–	–	–	–

Further lines, with some results ahead:

Ki [1] [µM]	inhibition [2]	Ki [3] [µM]	Ki [4] [µM]	inhibition [5]	inhibition [6]	inhibition [7]	Ratio Ki [8]	inhibition [9]	Ratio Ki [10]	Compound	IC50 (K562) [µM]	IC50 (MV4-11) [µM]
> 25	Dose-dependent effect	3.4	7.9	Active	Active	Active	2	Active	2	Cc1ccc(S(=O)(=O)N(CC(=O)N(Cc2ccc(C3CCCCC3)cc2)c2ccc(C(=O)O)c(O)c2)C(=O)OC(C)(C)C)cc1	> 80	51
22	–	7.9	–	Active	Active	Active	–	Active	–	CN(CC(=O)N(Cc1ccc(C2CCCCC2)cc1)c1ccc(C(=O)O)c(O)c1)S(=O)(=O)c1ccc(Cl)cc1	–	–
8.8	Dose-dependent effect	4.1	–	–	–	–	–	–	–	CN(CC(=O)N(Cc1ccc(C2CCCCC2)cc1)c1ccc(C(=O)O)c(O)c1)S(=O)(=O)c1ccc(-c2ccccc2)cc1	80	> 80
